Source: PubChem (several laboratories)
STAT1 inh: reduces IFN-gamma driven STAT1 reporter signal. AID 920. hit rate 0.35% among 200,000. NIH 3T3 STAT1-luciferase reporter, luminescence. inhibition, % at 5.5 µM;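 active = inhibition above a set limit, the mean inhibition across all tested compounds plus 3 SD, cut at about 34% in these data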;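 note: 0% = IFN-gamma with DMSO and 100% = IFN-gamma with 300 µM nifuroxazide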
STAT1 act: STAT1 signaling activation | NIH 3T3 STAT1-luciferase reporter, IFN-gamma, luminescence; 100% = IFN-gamma alone, no compound | activation (% of control), % at 5.5 µM | hit rate 2.6% among 200,000 | AID 932;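 active = activation above the screen-wide mean activation plus 3 SD, cut at about 130% in these data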;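 note: raw ratio to IFN-gamma control signal so 100% means no change and 0% no light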
STAT3 activator: STAT3 signaling activation. U3A cells, IL-6 STAT3-luciferase reporter, luminescence; 100% = signal with IL-6 EC80 alone. activation (% of control), % at 5.6 µM. hit rate 0.91% among 190,000. AID 871;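 active = activation above the screen-wide mean of compound activation plus 3 SD, cut at about 130% in these data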;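 note: 0% = background luminescence of wells with medium and substrate only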
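Assay system – human STAT1-deficient U3A cells with stable STAT3-luciferase reporter · Also added – IL-6 (33 ng/mL) · Schedule – compound 1 h, then IL-6 6 h at 37 °C · Technique – reporter luminescence signal · Evaluation – % activation versus median of IL-6-stimulated wells · Benchmarks – IL-6-only wells as 100% reference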
APP 5'UTR act: activates APP 5'UTR luciferase reporter; SH-SY5Y APP 5'UTR luciferase reporter, luminescence; zero percent = DMSO vehicle wells; activation, % at 2 µM; hit rate 1% among 190,000; AID 1276;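 active = activation above a set limit, based on mean plus 3 SD of controls, cut at about 140% in these data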
STAT3 inh-1: reduces IL-6 driven STAT3 reporter signal | hit rate 0.89% among 190,000 | U3A cells, IL-6 STAT3-luciferase reporter, luminescence; host cell line lacks STAT1 | inhibition, % at 5.5 µM;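 active = inhibition above the mean inhibition across all screened compounds plus 3 SD, cut at about 44% in these data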;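 note: 0% = DMSO only wells and 100% = 100 µM nifuroxazide control wells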
NF-kB expr up: raises NF-kB expression in human neuronal cells; NF-kB reporter expression; active compounds read high; fold change at 12.5 µM; hit rate 1.6% among 190,000; AID 1239; in the data active = fold change above about 3.3
STAT3 inh-2: STAT3 inhibition, confirmation assay; shares compounds with STAT3 inh-1; U3A cells, IL-6 STAT3 luciferase reporter, luminescence; cell line lacks STAT1; inhibition, % at 5.7 µM; hit rate 45% among 1,200;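 active = inhibition above the hit cutoff computed for the primary STAT3 screen, cut at about 44% in these data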;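 note: 0% = IL-6 plus DMSO and 100% = IL-6 plus nifuroxazide control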
NFkB inh STAT3ct: NF-kappaB inhibition in STAT3 inhibitor counter-screen. hit rate 36% among 1,200. HEK293T NF-kB luciferase reporter, TNF-alpha induced. shares compounds with STAT3 inh-1. inhibition, % at 5.7 µM. AID 1308;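 active = inhibition above the mean of solvent-only control wells plus 3 SD, cutoff set per campaign, cut at about 13% in these data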;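 note: 0% = TNF-alpha with DMSO and 100% = TNF-alpha with MG high control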
STAT1 inh STAT3c: inhibits STAT1, counter-screen to STAT3 inhibitors; shares compounds with STAT3 inh-1; NIH 3T3 STAT1-luciferase reporter, IFN-gamma induced, luminescence; inhibition, % at 5.7 µM; hit rate 27% among 1,200; AID 1317;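 active = inhibition above the mean plus 3 SD of solvent-only control wells, limit set per screening run, cut at about 16% in these data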;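 note: 0% = DMSO with IFN-gamma and 100% = nifuroxazide control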
Numbers without * were called inactive; / = no result shown; ! = not active in a repeat. An excerpt weighted towards active compounds, which were near 4.9% of everything screened.

SMILES	STAT1 inh	STAT1 act	STAT3 activator	APP 5'UTR act	STAT3 inh-1	NF-kB expr up	STAT3 inh-2	NFkB inh STAT3ct	STAT1 inh STAT3c
COc1ccc(C(=O)c2sc3nc(-c4ccccc4)ccc3c2N)cc1	-8.6	107.7	99.6	-4.8	-1.7	1.01	/	/	/
CC1CCC(C(C)C)C(OC(=O)Cn2c(-c3ccccc3)[n+](C)c3ccccc32)C1 (centres undefined)	20.2	82.2	56.8	19.4	52.8*!	0.77	34.3	3.1	22.2*
COCCCN=C1NN=C(c2cc(C)n(Cc3ccccc3Cl)c2C)CS1	-9.1	108.4	112.5	-76.4	-9.4	1.29	/	/	/
O=C(Nc1ccc2c(c1)C(=O)N(CC1CCCO1)C2=O)c1ccc(Cl)c(Cl)c1 (centres undefined)	-11.1	110.2	41.1	0.2	72.2*	1.1	61.6*	14.5*	-16.4
CCCCn1nnc(NC(=O)c2cc3ccccc3o2)n1	-27.9	134.6*	103.5	25.0	-1.0	2.01	/	/	/
NC(=O)c1c(NC(=O)c2cccnc2)sc2c1CCCC2	-38.4	134.2*	80.2	27.7	31.4	1.78	/	/	/
Cc1sc(NC(=O)CCCC(=O)O)c(C(N)=O)c1-c1ccccc1	7.8	93.2	73.3	-48.6	35.5	/	/	/	/
CCC(=O)N1CCN(c2ccc(NC(=O)c3cc4ccccc4o3)cc2Cl)CC1	8.1	92.5	61.1	-14.3	49.0*	0.35	34.3	-3.0	-13.6
CN(C)/C=C/C(=O)c1ccc(Cl)s1	-6.2	104.3	99.2	6.0	5.5	1.39	/	/	/
O=[N+]([O-])c1ccc(N/N=C/c2c[nH]c3ccccc23)cc1	-8.7	107.9	67.7	-8.2	47.8*	2.41	25.8	8.1	-9.8
O=C(Oc1cccc(Nc2ncnc3ccccc23)c1)c1ccccc1Cl	10.4	91.2	56.9	-7.7	53.7*	0.75	48.2*	0.9	-1.4
Cc1ccc(-n2nnnc2CCl)cc1	30.3	70.2	100.7	18.6	2.6	0.97	/	/	/
COc1ccc2nc(Cl)c(/C=N/Nc3ccccn3)cc2c1	2.0	98.0	95.8	37.4	7.2	1.47	/	/	/
Cc1cc(C)n(-c2cccc(CN(C)Cc3nc(-c4cnccn4)no3)c2)n1	-6.4	104.3	102.3	6.7	1.9	1.36	/	/	/
CCOc1ccc2nc3sc(C(=O)N4CCN(C)CC4)c(N)c3cc2c1	-11.5	110.5	92.2	-7.6	17.7	0.87	/	/	/
Clc1ccc(C2=NNC(=NCc3ccccc3)SC2)cc1	-18.1	116.3	94.5	13.1	8.8	1.32	/	/	/
CC(C)(C)C(=O)Nc1cc2nn(-c3ccccc3)nc2cc1Cl	82.7*	23.8	15.3	8.5	104.0*	0.17	/	/	/
N#Cc1nc(N2CCCC2)nc(N2CCCC2)n1	6.6	93.9	52.4	8.9	55.7*	0.79	56.1*	27.7*	5.7
CCc1nnc(NC(=O)c2ccc(OC)cc2)s1	9.8	89.4	54.5	128.7	57.3*	4.01*	32.5	-15.5	-55.7
Cc1cc(C(=O)CCl)c(C)n1CCc1ccccc1	13.4	86.3	116.9	-14.1	-18.9	0.29	/	/	/
COc1ccc(CN(C)C(C)C(=O)Nc2ccc(S(=O)(=O)N3CCCC3)cc2)c(OC)c1OC (centres undefined)	26.4	74.5	64.1	13.6	44.7*	0.78	31.5	3.4	17.8*
Cn1c(=O)n(C)c2cc(/C=N/NC(=O)c3ccncc3)ccc21	4.5	95.3	96.2	17.9	6.7	1.01	/	/	/
